Results from paper PMC8978969 (RSC Advances, 2022).
≈ marks a conversion by molar mass, not a printed value. Where “and” joins values, the source holds several entries; their conditions need not be identical. Identical values can stand only once. One block for each molecule: values may come before it.

What was measured:
[1] = 24 h kinetic saturation solubilities; type: physicochemical
[2] = Gastrointestinal tract parallel artificial membrane permeability assay; type: in vitro ADME; details: PAMPA
Outline: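 Donor solutions were made in Tris buffer pH 6.5 at several drug concentrations starting from 150 μg ml−1. The acceptor-well hydrophobic filter (0.45 μm) was coated with 2% soybean L-α-phosphatidylcholine in n-dodecane, and the acceptor held Tris buffer pH 7.4. The sandwich was incubated 16 h at room temperature. Receiver solution was quantified by HPLC, n = 6. Papp (cm s−1) was calculated from a published equation.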

Equilibrium solubility = type: physicochemical; details: for solubility at 24 h: thermodynamic from solid
[3] = Partition coefficients by shake-flask method; type: physicochemical
Outline: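 Shake-flask method per OECD guidelines. n-Octanol and ultrapure water were mutually saturated by 24 h in a thermostat shaker, then 72 h standing. After partitioning, phases were centrifuged to separate completely, and drug in each phase was measured by HPLC to give logP. For logD7.4, 0.01 M PBS pH 7.4 replaced water, with otherwise identical steps.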

Cytotoxicity test = type: cell-based; details: human, Caco-2 cells
Outline: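 Caco-2 cells were grown in DMEM with 10% FBS and 1% penicillin/streptomycin at 37 °C in 5% CO2. Cells were seeded at 4 × 10^3 per well and left 16 h. Test compounds were dissolved in DMSO and serially diluted in DMEM, then applied for 24 h. CCK-8 was added for 3 h and absorbance read at 450 nm. IC50 was derived from a concentration–survival plot, mean ± SD of triplicates.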

Solution stability assay = type: physicochemical; details: 37 °C

solubility kinetic at 12 h ([1]; Milli-Q water): 40.3 µg/mL (≈ 125 µM) | Time within which peak concentration was achieved ([1]; PBS 7.4, SIF and FaSSIF): ≤ 6 h | Time of peak concentration ([1]; water): 4 h | Papp at 16 h, 150 μg ml^−1 [2]: 2.46 ×10⁻⁶ cm/s | solubility at 24 h (Equilibrium solubility; FaSSIF, 37 °C, pH 6.5, fassif): 196 ± 3.32 µg/mL (≈ 606 µM) | solubility at 24 h (Equilibrium solubility; FeSSIF, 37 °C, pH 5, fessif): 30.1 ± 1.07 µg/mL (≈ 93.2 µM) | solubility at 24 h (Equilibrium solubility; Milli-Q water, 37 °C, water): 43.5 ± 1.67 µg/mL (≈ 135 µM) | solubility at 24 h (Equilibrium solubility; PBS 7.4, 37 °C, pH 7.4, aqueous buffer): 1590 ± 103 µg/mL (≈ 4910 µM) | solubility at 24 h (Equilibrium solubility; SIF, 37 °C, pH 6.8, fassgf or other biorelevant): 584 ± 23 µg/mL (≈ 1810 µM) | solubility thermodynamic at 24 h (Equilibrium solubility; Tris buffer pH 6.5, pH 6.5): 178 µg/mL (≈ 550 µM) | solubility at 24 h (Equilibrium solubility; blank FaSSIF, 37 °C, pH 6.5, aqueous buffer): 190.6 ± 0.63 µg/mL (≈ 589 µM) | solubility at 24 h (Equilibrium solubility; blank FeSSIF, 37 °C, pH 5, aqueous buffer): 28.7 ± 0.99 µg/mL (≈ 88.7 µM) | logD ([3]; n-octanol/PBS 7.4, pH 7.4): 0.45 ± 0.01 | logP ([3]; n-octanol/water): 1.71 ± 0.03 | Solution stability in SIF (Solution stability assay; SIF, whole experiment period (24 h)): relatively stable | Initial content remained at 24 h (Solution stability assay; pH 7.4 buffer (PBS 7.4), 20 μg ml^−1 GLI, 24 h): zero
Molecule: Cc1ccc(S(=O)(=O)NC(=O)NN2CC3CCCC3C2)cc1 (stereo not drawn) [GLI, Gliclazide]
IC50 at 24 h (Cytotoxicity test): 20.8 ± 1.11 mM

Solubility, FaSSIF (Equilibrium solubility; FaSSIF (pH 6.5), 37 °C, as GLI, n = 3, mean ± SD): 34.53 ± 2.79 µg/mL | Solubility, PBS 7.4 (Equilibrium solubility; PBS pH 7.4, 37 °C, as GLI, n = 3, mean ± SD): 301.87 ± 6.82 µg/mL | Solubility, SIF (Equilibrium solubility; SIF (pH 6.8), 37 °C, as GLI, n = 3, mean ± SD): 102.43 ± 11.54 µg/mL | Solubility, Blank FaSSIF (Equilibrium solubility; blank FaSSIF, 37 °C, as GLI, n = 3, mean ± SD): 32.14 ± 1.56 µg/mL | Solubility, Water (Equilibrium solubility; water, 37 °C, 24 h, as GLI, n = 3, mean ± SD): 1.5 µg/mL and 1.51 ± 0.13 µg/mL | log D7.4 ([3]; n-octanol/PBS 7.4, 37 °C): 0.69 ± 0.02 | log P ([3]; n-octanol/water, 37 °C): 2.72 ± 0.24
Molecule: Gliclazide tributyl(tetradecyl)phosphonium ionic liquid [[P6,6,6,14][GLI]]
